Measurements from ChEMBL document CHEMBL4145474, “Discovery of novel piperonyl derivatives as diapophytoene desaturase inhibitors for the treatment of methicillin-, vancomycin- and linezolid-resistant Staphylococcus aureus infections” (Eur J Med Chem, 2018).
Calls of active or inactive are those of the source. The calls are words filed in the database; no cut-off is given here.

Columns and labels:
HepG2 = test: Cytotoxicity against human HepG2 cells assessed as reduction in cell viability after 72 hrs by CCK-8 assay; assay type: functional; details: HepG2, 72 h
Outline: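 HepG2 or HEK-293T cells were seeded at 5000 per well and grown 24 h at 37 °C, 5% CO₂. Cells were then exposed to compound for 72 h; compound came from DMSO, diluted in medium to final DMSO <0.4%, with a DMSO-matched vehicle control. Viability was read by 10% CCK-8 for 1 h, absorbance 450 nm, in triplicate.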

Staphylococcus aureus [1] = test: Antibacterial activity against wild type Staphylococcus aureus Newman infected in BALB/c mouse assessed as decrease in bacterial load in mouse liver at 0.4 mg, ip bid administered 4.5 days […] bacterial infection measured after 90 hrs relative to control; assay type: functional
Outline: (§1)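 Female BALB/c mice, 6-8 weeks old, infected retro-orbitally with 2.2 × 10⁷ CFU S. aureus Newman. Intraperitoneal dosing in 12 intervals: pre-treatment groups received a total of 50 or 200 mg/kg starting before infection; post-treatment groups received a total of 39 or 156 mg/kg starting 6 h after infection. Vehicle was ddH₂O. At 90 h post-infection, liver or kidney was homogenized in PBS/0.01% Triton X-100 and plated on TSA for CFU.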

[2] = biological target: T1, 4,4'-diapophytoene desaturase (4,4'-diaponeurosporene-forming) (Staphylococcus aureus (strain Newman)) (UniProt O07855); test: Inhibition of CrtN in methicillin-resistant Staphylococcus aureus USA300 LAC assessed as bacterial survival after 6 hrs by human whole blood assay (reference value: 14.33%)
T1 sequence (whole entry): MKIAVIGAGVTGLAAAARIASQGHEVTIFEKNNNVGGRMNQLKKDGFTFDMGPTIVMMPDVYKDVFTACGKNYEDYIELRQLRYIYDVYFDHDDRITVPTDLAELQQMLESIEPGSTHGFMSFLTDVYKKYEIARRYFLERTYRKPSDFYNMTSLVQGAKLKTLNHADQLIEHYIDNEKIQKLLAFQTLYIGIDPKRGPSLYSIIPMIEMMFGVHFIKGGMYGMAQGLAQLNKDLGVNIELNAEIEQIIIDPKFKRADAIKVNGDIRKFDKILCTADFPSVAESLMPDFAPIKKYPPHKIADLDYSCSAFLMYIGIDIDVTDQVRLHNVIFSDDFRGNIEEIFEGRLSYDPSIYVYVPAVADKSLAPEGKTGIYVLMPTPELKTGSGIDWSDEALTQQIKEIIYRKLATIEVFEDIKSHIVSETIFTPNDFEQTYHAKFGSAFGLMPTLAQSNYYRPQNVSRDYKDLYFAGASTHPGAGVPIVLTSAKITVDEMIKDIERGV
Outline: (§2)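 Overnight cultures spun, resuspended in sterile PBS at 1 × 10⁷ CFU/mL, then mixed 1:10 with fresh whole blood from healthy human volunteers (final 1 × 10⁶ CFU/mL). Incubated 6 h at 37 °C; surviving CFU counted by plating dilutions on TSA. Two independent experiments.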

[3] = biological target: T1, 4,4'-diapophytoene desaturase (4,4'-diaponeurosporene-forming) (Staphylococcus aureus (strain Newman)); test: Inhibition of CrtN in methicillin-resistant Staphylococcus aureus USA400 MW2 assessed as bacterial survival after 6 hrs by human whole blood killing assay (reference value: 23.33%); outline: as §2
[4] = biological target: T1, 4,4'-diapophytoene desaturase (4,4'-diaponeurosporene-forming) (Staphylococcus aureus (strain Newman)); test: Inhibition of CrtN in methicillin-resistant Staphylococcus aureus USA300 LAC assessed as bacterial survival at 1 uM after 24 hrs by H2O2 killing assay (reference value: 29.67%)
[5] = biological target: T2, 4,4'-diapophytoene desaturase (4,4'-diaponeurosporene-forming) (Staphylococcus aureus (strain Mu50 / ATCC 700699)) (UniProt Q99R76); test: Inhibition of CrtN in vancomycin-intermediate methicillin-resistant Staphylococcus aureus Mu50 assessed as bacterial survival at 1 uM after 24 hrs by H2O2 killing assay (reference value: 23.33%); details: Staphylococcus aureus subsp. aureus Mu50
T2 sequence (whole entry): T1 sequence (whole entry)

Staphylococcus aureus [6] = test: Growth inhibition of methicillin-resistant Staphylococcus aureus USA400 MW2 at 0.2 mM incubated for overnight; assay type: functional, organism-based
Outline: (§3)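 Overnight cultures washed in PBS and diluted in TSB to OD600 ~1.0. Inoculated to a final OD600 of about 0.05 into TSB containing compound (0.2 or 0.05 mM, from a 20 mM DMSO stock) or DMSO growth control, overlaid with paraffin wax. OD600 read every 30 min during overnight incubation at 37 °C.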

Staphylococcus aureus [7] = test: Growth inhibition of wild type Staphylococcus aureus Newman at 0.2 mM incubated for overnight; assay type: functional, organism-based
Outline: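 A 20 mM DMSO stock was diluted in TSB to 0.2 mM final, with a DMSO growth control. Dilutions were overlaid with paraffin and held 4 h at 37 °C. Overnight cultures were PBS-washed and added to a final OD600 ≈ 0.05. Plates were incubated overnight at 37 °C with OD600 read every 30 min.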

Staphylococcus aureus [8] = test: Growth inhibition of vancomycin-intermediate methicillin-resistant Staphylococcus aureus Mu50 at 0.2 mM incubated for overnight; assay type: functional, organism-based; outline: as §3
Staphylococcus aureus [9] = test: Inhibition of pigmentation in wild type Staphylococcus aureus Newman after 48 hrs by spectrophotometric method; assay type: functional, organism-based
Outline: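 S. aureus Newman was grown in TSB 48 h at 37 °C with a concentration series of compound in DMSO, in duplicate. Controls were a DMSO vehicle and a nonpigmented CrtN mutant. Cells were washed twice in 0.01 M PBS and pigment extracted in methanol. A450 was measured and IC50 derived by curve fitting.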

[10] = biological target: T1, 4,4'-diapophytoene desaturase (4,4'-diaponeurosporene-forming) (Staphylococcus aureus (strain Newman)); test: Inhibition of Staphylococcus aureus Newman 6His-tagged CrtN expressed in Escherichia coli BL21(DE3) assessed as 4,4'-diapophytoene accumulation by UV-HPLC analysis; details: Staphylococcus aureus subsp. aureus str. Newman
Outline: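 Substrate was E. coli-derived diapophytoene emulsified with phosphatidylcholine in 0.02 M HEPES pH 7.5. Run anaerobically (glucose oxidase 20 U/mL, catalase 20000 U/mL, glucose 2 mM final) overnight at 37 °C, stopped with methanol. Triplicate; diapophytoene monitored by HPLC at 286 nm.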

Staphylococcus aureus [11] = test: Antibacterial activity against vancomycin-intermediate methicillin-resistant Staphylococcus aureus Mu50 infected in BALB/c mouse assessed as decrease in bacterial survival in mouse liver at 0.1 to 0.4 mg, ip bid administered 4.5 days after 6 hrs bacterial infection measured after 90 hrs; assay type: functional, organism-based
Outline: (§4)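 6–8-week-old female BALB/c mice (SPF) dosed intraperitoneally twice daily over 4.5 d at 0.1 or 0.4 mg/bid. Pre-treatment started before infection; post-treatment started 6 h after infection. Vancomycin and linezolid controls given as pre-treatment at 0.4 mg/bid. Retro-orbital inoculation: Mu50 1.1 × 10⁹ CFU, NRS271 1.8 × 10⁸ CFU. Kidneys and livers homogenised in PBS/0.01% Triton X-100 and plated on TSA for CFU.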

Staphylococcus aureus [12] = test: Antibacterial activity against methicillin/linezolid-resistant Staphylococcus aureus NRS271 infected in BALB/c mouse assessed as decrease in bacterial survival in mouse liver at 0.1 to 0.4 mg, ip bid administered 4.5 days after 6 hrs bacterial infection measured after 90 hrs; assay type: functional, organism-based; outline: as §4
Staphylococcus aureus [13] = test: Antibacterial activity against wild type Staphylococcus aureus Newman infected in BALB/c mouse assessed as decrease in bacterial load in mouse liver at 0.1 mg, ip bid administered 4.5 days after 6 hrs bacterial infection measured after 90 hrs relative to control; assay type: functional; outline: as §1

Q: For CN(C/C=C/C=C/c1ccc(C(F)(F)F)cc1F)Cc1ccc2c(c1)OCO2.Cl, which CC50 (HepG2) is on record?
A: 90.3 µM

Q: And the Activity (Staphylococcus aureus [1])?
A: 1.9 deltalog10CFU

Q: What about the Survival [2] of the same molecule?
A: 1.57%

Q: And the Survival [3]?
A: 0.93%

Q: And the Survival [4]?
A: 2.67%

Q: And the Survival [5]?
A: 2%

Q: And the “growth inhibition (GI)” value (Staphylococcus aureus [6])?
A: inactive

Q: What about the “growth inhibition (GI)” value (Staphylococcus aureus [7]) of the same molecule?
A: inactive

Q: What about the “growth inhibition (GI)” value (Staphylococcus aureus [8]) of the same molecule?
A: inactive

Q: What about the IC50 (Staphylococcus aureus [9]) of the same molecule?
A: 4.02 nM

Q: What about the inhibition [10] of the same molecule?
A: Active

Q: What about the Activity (Staphylococcus aureus [11]) of the same molecule?
A: Active

Q: What about the Activity (Staphylococcus aureus [12]) of the same molecule?
A: inactive

Q: And the Activity (Staphylococcus aureus [13])?
A: 1.53 deltalog10CFU
